Measurements as given in ChEMBL document CHEMBL4831547, “DNDI-6148: A Novel Benzoxaborole Preclinical Candidate for the Treatment of Visceral Leishmaniasis” (J Med Chem, 2021).

Legend:
[1] = Selectivity index, ratio of CC50 for human MRC5 cells to EC50 for Leishmania infantum MHOM/MA(BE)/67/ITMAP263; type: toxicity; conditions: read-out: Ratio CC50/EC50
[2] = Drug metabolism in human assessed as M12 metabolite formation; type: ADME
[3] = Drug metabolism in rat assessed as M12 metabolite formation; type: ADME
[4] = Drug metabolism in mouse assessed as M12 metabolite formation; type: ADME
[5] = Drug metabolism in hamster assessed as M12 metabolite formation; type: ADME, Mesocricetus auratus
[6] = Drug metabolism in dog assessed as M12 metabolite formation; type: ADME, Canis lupus familiaris
[7] = Toxicity in Sprague-Dawley rat at 50 mg/kg administered daily for 14 days; type: organism-based; conditions: in vivo, 336 h, time 14 day
In short: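 Exploratory 14-day toxicology study with daily dosing in male and female Sprague-Dawley rats.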

[8] = Drug metabolism in human liver microsomes at 10 uM incubated for 60 mins by LC-UV/MS analysis; type: ADME, Microsome; conditions: 1 h
[9] = Genotoxicity in Salmonella typhimurium TA100 over 1 to 1000 ug in absence of S9 fraction by Ames test; type: toxicity; conditions: salmonella enterica subsp. enterica serovar typhimurium, dose 1-1000 µg
In short: (§1)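 Mini-Ames reverse mutation screen in S. typhimurium TA98 and TA100, run with and without induced rat liver S9. Doses were 1.5, 4, 10, 25, 64, 160, 400 and 1000 μg per well. Positive controls were 2-aminoanthracene, 2-nitrofluorene and sodium azide; DMSO was the negative control.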

[10] = Genotoxicity in Salmonella typhimurium TA98 over 1 to 1000 ug in presence of S9 fraction by Ames test; type: toxicity, subcellular; conditions: salmonella enterica subsp. enterica serovar typhimurium, dose 1-1000 µg; in short: as §1
[11] = Drug metabolism in Sprague-Dawley rat liver microsomes at 10 uM incubated for 60 mins by LC-UV/MS analysis; type: ADME, Microsome; conditions: 1 h
In short: (§2)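 Incubated at 10 μM with liver microsomes (1 mg/mL) from Beagle dog or Sprague-Dawley rat for 60 min. Reactions were stopped by precipitation with formic acid/acetonitrile, and metabolites were identified by LC-UV-MSn (n = 1–2).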

[12] = Genotoxicity in Salmonella typhimurium TA100 over 1 to 1000 ug in presence of S9 fraction by Ames test; type: toxicity, subcellular; conditions: salmonella enterica subsp. enterica serovar typhimurium, dose 1-1000 µg; in short: as §1
[13] = Clearance in human; type: ADME
[14] = Permeability of compound in dog MDCK-MDR1 cells at 2 uM after 150 min by LC-MS/MS analysis; type: ADME, cell-based, Canis lupus familiaris; conditions: mdck-mdr1, 2.5 h
In short: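 Bidirectional MDCK-MDR1 monolayer permeability. A→B and B→A transport was measured in triplicate over 150 min at 37 °C, 5% CO2, and quantified by LC-MS/MS as analyte/internal standard peak-area ratio.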

[15] = Drug metabolism in dog liver microsomes at 10 uM incubated for 60 mins by LC-UV/MS analysis; type: ADME, Canis lupus familiaris, Microsome; conditions: 1 h; in short: as §2
[16] = Genotoxicity in Salmonella typhimurium TA98 over 1 to 1000 ug in absence of S9 fraction by Ames test; type: toxicity; conditions: salmonella enterica subsp. enterica serovar typhimurium, dose 1-1000 µg; in short: as §1

Row | Compound | selectivity ratio [1] | also measured
1 | O=C(Nc1ccc2c(c1)B(O)OC2)c1cn(-c2ccc(Cl)cc2)nc1C(F)(F)F | 2 | –
2 | Cc1c(-c2ccccn2)coc1C(=O)Nc1ccc2c(c1)B(O)OC2 | 37 | Drug metabolism [2]: Metabolite_Detected; Drug metabolism [3]: Metabolite_Detected; Drug metabolism [4]: Metabolite_Detected; Drug metabolism [5]: Metabolite_Detected; Drug metabolism [6]: Metabolite_Detected
3 | O=C(Nc1ccc2c(c1)B(O)OC2)c1cn(-c2ccccn2)nc1C(F)(F)F | 1.6 | –
4 | Cc1c(C(=O)Nc2ccc3c(c2)B(O)OC3)nnn1-c1ccccn1 | > 39 | Activity [7]: Non-Toxic; Drug metabolism [8]: Metabolite_Notdetected; Activity [9]: Non-Toxic; Activity [10]: Non-Toxic; Drug metabolism [11]: Metabolite_Notdetected; Activity [12]: Non-Toxic; clearance [13]: 1 mL/min/kg; permeability [14]: Permeable; Drug metabolism [15]: Metabolite_Notdetected; Activity [16]: Non-Toxic
5 | O=C(Nc1ccc2c(c1)B(O)OC2)c1cn(CCC(F)(F)F)nc1C(F)(F)F | 38 | –
6 | COc1cccc(-n2nnc(C(=O)Nc3ccc4c(c3)B(O)OC4)c2C)n1 | > 80 | –
7 | O=C(Nc1ccc2c(c1)B(O)OC2)c1nnc(-c2ccccn2)o1 | > 32 | –
8 | Cn1nc(-c2ccccn2)cc1C(=O)Nc1ccc2c(c1)B(O)OC2 | > 2 | –
9 | O=C(Nc1ccc2c(c1)B(O)OC2)c1cn(CC(F)(F)F)nc1C(F)(F)F | > 40 | –
10 | O=C(Nc1ccc2c(c1)B(O)OC2)c1cn(C2CCC2)nc1C(F)(F)F | 53 | –
11 | O=C(Nc1ccc2c(c1)B(O)OC2)c1cn(C2CCOCC2)nc1C(F)(F)F | > 21 | –
12 | COc1ccccc1-n1cc(C(=O)Nc2ccc3c(c2)B(O)OC3)c(C)n1 | 7.3 | –
13 | Cn1nc(C(=O)Nc2ccc3c(c2)B(O)OC3)cc1-c1ccccn1 | 31 | –
14 | Cc1nn(CCC(F)(F)F)cc1C(=O)Nc1ccc2c(c1)B(O)OC2 | > 11 | –
15 | O=C(Nc1ccc2c(c1)B(O)OC2)c1cn(-c2ccccn2)nn1 | 30 | –
16 | Cc1cccc(-n2ncc(C(=O)Nc3ccc4c(c3)B(O)OC4)c2C)n1 | 25 | –
17 | Cc1c(C(=O)Nc2ccc3c(c2)B(O)OC3)nnn1-c1cccnc1 | > 1.8 | –
18 | O=C(Nc1ccc2c(c1)B(O)OC2)c1cc(-c2ccccn2)n[nH]1 | 8 | –
19 | Cc1c(-c2ccccn2)csc1C(=O)Nc1ccc2c(c1)B(O)OC2 | 4 | –
20 | CCCCCCCCCCCCCCCCOP(=O)([O-])OCC[N+](C)(C)C [MILTEFOSINE] | > 6.2 | –
21 | O=C(Nc1ccc2c(c1)B(O)OC2)c1cn(C(F)(F)F)nc1C(F)(F)F | > 31 | –
22 | COc1cccc(-n2ncc(C(=O)Nc3ccc4c(c3)B(O)OC4)c2C)n1 | 31 | –
23 | Cc1nn(C2CCC2)cc1C(=O)Nc1ccc2c(c1)B(O)OC2 | > 4 | –
24 | O=C(Nc1ccc2c(c1)B(O)OC2)c1ccc(F)cc1C(F)(F)F | > 24 | –
25 | Cc1c(C(=O)Nc2ccc3c(c2)B(O)OC3)nnn1-c1ccccc1 | > 1.7 | –
26 | Cc1c(C(=O)Nc2ccc3c(c2)B(O)OC3)cnn1-c1ccccn1 | 15 | –
27 | Cc1cccc(-n2nnc(C(=O)Nc3ccc4c(c3)B(O)OC4)c2C)n1 | > 10 | –
28 | Cc1oc(C(=O)Nc2ccc3c(c2)B(O)OC3)cc1-c1ccccn1 | 18 | –
29 | Cc1nn(-c2ccccn2)cc1C(=O)Nc1ccc2c(c1)B(O)OC2 | > 11 | –
30 | Cc1c(C(=O)Nc2ccc3c(c2)B(O)OC3)cnn1CCC(F)(F)F | > 5 | –
